# Test results from ChEMBL document CHEMBL1156759, “Identification and optimization of inhibitors of Trypanosomal cysteine proteases: cruzain, rhodesain, and TbCatB” (J Med Chem, 2010).
# Activity calls are given as the source filed them. The rule behind the calls is not given here.
# What was measured:
# [1] = target: Caspase-6 (Homo sapiens, UniProt P55212); test: Inhibition of human Caspase 6
# In short: (§1)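 Profiling panel run externally as 10-dose, 3-fold serial dilutions of compound. Protease activity followed as a time course of fluorescence increase from a fluorescently labeled peptide substrate. The initial linear slope (signal/min) was analysed.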
# [2] = target: Caspase-14 (Homo sapiens, UniProt P31944); test: Inhibition of human Caspase 14; in short: as §1
# [3] = target: T1, Pro-cathepsin H (Homo sapiens, UniProt P09668); test: Inhibition of human Cathepsin H; in short: as §1
# T1 sequence (P09668 whole entry): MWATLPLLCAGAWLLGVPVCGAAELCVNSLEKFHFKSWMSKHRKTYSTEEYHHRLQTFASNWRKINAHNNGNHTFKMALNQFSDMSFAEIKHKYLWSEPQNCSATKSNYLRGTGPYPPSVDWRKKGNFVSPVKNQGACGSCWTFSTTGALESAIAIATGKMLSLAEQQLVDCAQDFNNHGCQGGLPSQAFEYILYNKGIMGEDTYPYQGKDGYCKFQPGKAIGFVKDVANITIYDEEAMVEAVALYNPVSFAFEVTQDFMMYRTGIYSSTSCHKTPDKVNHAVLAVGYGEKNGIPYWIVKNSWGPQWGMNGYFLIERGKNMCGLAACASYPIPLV
# [4] = target: T2, Cathepsin K (Homo sapiens, UniProt P43235); test: Inhibition of human Cathepsin K/O2; in short: as §1
# T2 sequence (P43235 whole entry): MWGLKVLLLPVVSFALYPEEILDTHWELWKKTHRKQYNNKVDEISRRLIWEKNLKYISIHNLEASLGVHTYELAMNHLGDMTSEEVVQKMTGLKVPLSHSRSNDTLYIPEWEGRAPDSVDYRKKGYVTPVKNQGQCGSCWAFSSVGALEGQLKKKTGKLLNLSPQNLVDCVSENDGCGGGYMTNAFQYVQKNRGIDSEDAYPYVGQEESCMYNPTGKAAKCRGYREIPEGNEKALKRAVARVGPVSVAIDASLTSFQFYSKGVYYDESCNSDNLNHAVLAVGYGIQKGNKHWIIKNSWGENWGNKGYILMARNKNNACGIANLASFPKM
# [5] = target: Procathepsin L (Homo sapiens, UniProt P07711); test: Inhibition of human Cathepsin L; in short: as §1
# [6] = target: Cathepsin S (Homo sapiens, UniProt P25774); test: Inhibition of human Cathepsin S; in short: as §1
# [7] = target: T3, Cathepsin L2 (Homo sapiens, UniProt O60911); test: Inhibition of human Cathepsin V; in short: as §1
# T3 sequence (O60911 whole entry): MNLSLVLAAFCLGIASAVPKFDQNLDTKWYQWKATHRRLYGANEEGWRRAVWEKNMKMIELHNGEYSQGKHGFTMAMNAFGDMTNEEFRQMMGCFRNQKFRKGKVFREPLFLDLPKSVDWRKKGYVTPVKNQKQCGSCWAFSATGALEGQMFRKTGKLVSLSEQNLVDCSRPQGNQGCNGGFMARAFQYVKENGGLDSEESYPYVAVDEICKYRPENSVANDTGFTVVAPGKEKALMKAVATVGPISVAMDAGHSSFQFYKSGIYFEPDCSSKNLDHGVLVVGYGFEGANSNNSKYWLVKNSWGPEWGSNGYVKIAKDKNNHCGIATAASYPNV
# [8] = target: T4, Papain (Carica papaya, UniProt P00784); test: Inhibition of papaya papain; in short: as §1
# T4 sequence (P00784 whole entry): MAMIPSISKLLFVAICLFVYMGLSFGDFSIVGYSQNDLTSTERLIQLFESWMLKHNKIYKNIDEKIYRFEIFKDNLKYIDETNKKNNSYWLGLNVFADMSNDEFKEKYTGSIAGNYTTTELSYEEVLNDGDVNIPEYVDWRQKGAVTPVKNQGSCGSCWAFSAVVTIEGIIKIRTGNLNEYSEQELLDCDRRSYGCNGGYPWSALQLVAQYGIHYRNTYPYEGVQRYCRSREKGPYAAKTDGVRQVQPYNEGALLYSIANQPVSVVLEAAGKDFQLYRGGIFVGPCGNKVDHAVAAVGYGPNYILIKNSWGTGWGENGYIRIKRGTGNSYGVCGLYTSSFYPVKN
# [9] = target: Cathepsin Z (Homo sapiens, UniProt Q9UBR2); test: Inhibition of human Cathepsin X/Z; in short: as §1
# [10] = target: Tissue-type plasminogen activator (Homo sapiens, UniProt P00750); test: Inhibition of human tPA; in short: as §1
# [11] = species on record: Mus musculus; test: Toxicity in mouse; assay type: organism-based; conditions: in vivo
# [12] = species on record: Rattus norvegicus; test: Toxicity in rat; assay type: organism-based; conditions: in vivo
# [13] = species on record: Canis familiaris; test: Toxicity in dog; assay type: organism-based, Canis lupus familiaris; conditions: in vivo
# [14] = target: T5, Cruzipain (Trypanosoma cruzi, UniProt P25779); test: Inhibition of Trypanosoma cruzi cruzain after 15 mins
# In short: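 Cruzain at 1.5 nM final in 100 mM acetate pH 5.5, 5 mM DTT, 0.01% Triton X-100; compounds as serial 2-fold dilutions pin-transferred in DMSO. 15 min room-temperature preincubation, then Z-FR-AMC 2 μM final. Kinetic fluorescence read at ex 340/em 450 nm. Percent inhibition from the first 60 s signal change versus no-enzyme and uninhibited controls (48 wells each).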
# [15] = target: T5, Cruzipain; test: Inhibition of recombinant Trypanosoma cruzi cruzain after 5 mins by spectrofluorimetric analysis
# In short: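 Recombinant cruzain at 4 nM (activated procruzain, anion-exchange purified) in 100 mM sodium acetate pH 5.5, 5 mM DTT, 0.001% Triton X-100. Preincubated 5 min at room temperature with compound in DMSO, then Z-Phe-Arg-AMC 10 μM. Fluorescence rate read at ex 355/em 460 nm; DMSO controls; IC50 by curve fitting.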
# [16] = Inhibition of recombinant Trypanosoma brucei rhodesain after 5 mins by spectrofluorimetric analysis
# In short: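 Recombinant rhodesain, 4 nM, preincubated 5 min at room temperature with compound (DMSO) in 100 mM sodium acetate pH 5.5, 5 mM DTT, 0.001% Triton X-100. Reaction started with 10 μM Z-Phe-Arg-AMC; rate of AMC fluorescence increase read at ex 355/em 460 nm. IC50 from curve fitting; DMSO-only wells as positive control.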
# [17] = Inhibition of recombinant Trypanosoma brucei cathepsin B after 5 mins by spectrofluorimetric analysis
# In short: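 Recombinant TbCatB at 258 nM in 100 mM sodium acetate pH 5.5, 5 mM DTT, 0.001% Triton X-100, preincubated with compound in DMSO for 5 min at room temperature. Z-Phe-Arg-AMC 10 μM added to start. Rate of fluorescence rise read at ex 355/em 460 nm; DMSO control wells; IC50 from curve fitting.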
# [18] = test system: Trypanosoma cruzi; test: Antitrypanosomal activity against Trypanosoma cruzi Y trypomastigotes infected in mouse J774 cells at 1 uM after 27 days medium replaced every 48 hrs; assay type: functional, organism-based
# In short: (§2)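 Irradiated (1000 rad) J774 macrophages plated overnight, infected 2 h with Y strain trypomastigotes, parasites removed, then cultured in RPMI-1640 with compound (n = 3); untreated infected and 10 μM K777 controls per experiment. Medium replaced every 48 h over 27 days; daily phase-contrast microscopy (400×) for free trypomastigotes and host toxicity; cultures kept 14 further days to confirm cure.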
# [19] = test system: J774; test: Cytotoxicity against mouse J774 cells at 10 uM; assay type: cell-based; conditions: j774, 10 µM
# In short: (§3)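 Irradiated (1000 rad) J774 macrophages plated overnight and infected 2 h with Y strain T. cruzi trypomastigotes. After parasite removal, cultured in RPMI-1640 with compound (n = 3), medium changed every 48 h, for 27 days. Toxicity to host cells (granulation, detachment, death) scored daily by phase-contrast microscopy at 400×.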
# [20] = test system: Trypanosoma cruzi; test: Antitrypanosomal activity against Trypanosoma cruzi Y trypomastigotes infected in mouse J774 cells at 5 uM after 27 days medium replaced every 48 hrs; assay type: functional, organism-based; in short: as §2
# [21] = test system: Trypanosoma cruzi; test: Antitrypanosomal activity against Trypanosoma cruzi Y trypomastigotes infected in mouse J774 cells at 10 uM after 27 days medium replaced every 48 hrs; assay type: functional, organism-based; in short: as §2
# [22] = test system: J774; test: Cytotoxicity against mouse J774 cells at 5 uM; assay type: cell-based; conditions: j774, 5 µM; in short: as §3
# [23] = target: Caspase-4 (Homo sapiens, UniProt P49662); test: Inhibition of human Caspase 4; in short: as §1
# [24] = target: Caspase-5 (Homo sapiens, UniProt P51878); test: Inhibition of human Caspase 5; in short: as §1
# [25] = target: Cathepsin B (Homo sapiens, UniProt P07858); test: Inhibition of human Cathepsin B; in short: as §1
# T5 sequence (P25779 whole entry): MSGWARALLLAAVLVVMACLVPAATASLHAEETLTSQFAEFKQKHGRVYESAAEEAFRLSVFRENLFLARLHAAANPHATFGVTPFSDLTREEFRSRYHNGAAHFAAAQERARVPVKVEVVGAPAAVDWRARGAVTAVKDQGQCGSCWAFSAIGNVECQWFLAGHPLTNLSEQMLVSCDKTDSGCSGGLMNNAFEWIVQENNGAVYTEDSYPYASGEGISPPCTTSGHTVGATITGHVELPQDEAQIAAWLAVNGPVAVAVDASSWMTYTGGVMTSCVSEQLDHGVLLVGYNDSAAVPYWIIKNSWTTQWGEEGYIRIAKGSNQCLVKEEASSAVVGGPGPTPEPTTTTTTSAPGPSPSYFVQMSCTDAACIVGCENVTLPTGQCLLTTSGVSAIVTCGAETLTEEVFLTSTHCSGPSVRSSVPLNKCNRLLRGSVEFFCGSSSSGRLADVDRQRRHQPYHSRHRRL
# Chain of Cathepsin S (P25774 whole entry): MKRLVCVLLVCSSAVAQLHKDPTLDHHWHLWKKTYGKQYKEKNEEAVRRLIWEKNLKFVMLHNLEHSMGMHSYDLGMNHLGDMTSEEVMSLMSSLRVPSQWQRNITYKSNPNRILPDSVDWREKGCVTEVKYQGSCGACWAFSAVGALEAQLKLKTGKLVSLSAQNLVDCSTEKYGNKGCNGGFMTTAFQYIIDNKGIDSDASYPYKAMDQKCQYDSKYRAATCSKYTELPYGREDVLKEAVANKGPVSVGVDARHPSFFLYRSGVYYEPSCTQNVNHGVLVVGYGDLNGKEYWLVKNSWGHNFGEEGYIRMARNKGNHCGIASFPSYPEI
# Chain of Caspase-6 (P55212 24-179 limits assumed): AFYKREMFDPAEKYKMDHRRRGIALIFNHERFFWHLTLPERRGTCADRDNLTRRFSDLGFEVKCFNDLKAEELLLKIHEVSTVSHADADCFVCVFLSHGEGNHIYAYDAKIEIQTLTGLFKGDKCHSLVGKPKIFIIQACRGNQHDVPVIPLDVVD
# Chain of Caspase-6 (P55212 194-293 limits assumed): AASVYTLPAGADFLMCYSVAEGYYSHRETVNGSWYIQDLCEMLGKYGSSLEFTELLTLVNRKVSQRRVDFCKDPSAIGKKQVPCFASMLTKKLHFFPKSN
# Chain of Caspase-14 (P31944 6-146 limits assumed): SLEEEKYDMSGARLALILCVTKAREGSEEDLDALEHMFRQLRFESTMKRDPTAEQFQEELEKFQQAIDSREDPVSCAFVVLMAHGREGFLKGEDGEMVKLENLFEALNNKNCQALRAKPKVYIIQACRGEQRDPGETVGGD
# Chain of Caspase-14 (P31944 153-242 limits assumed): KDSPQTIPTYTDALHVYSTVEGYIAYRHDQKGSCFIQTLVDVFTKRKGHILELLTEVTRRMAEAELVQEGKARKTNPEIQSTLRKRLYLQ
# Chain of Procathepsin L (P07711 whole entry): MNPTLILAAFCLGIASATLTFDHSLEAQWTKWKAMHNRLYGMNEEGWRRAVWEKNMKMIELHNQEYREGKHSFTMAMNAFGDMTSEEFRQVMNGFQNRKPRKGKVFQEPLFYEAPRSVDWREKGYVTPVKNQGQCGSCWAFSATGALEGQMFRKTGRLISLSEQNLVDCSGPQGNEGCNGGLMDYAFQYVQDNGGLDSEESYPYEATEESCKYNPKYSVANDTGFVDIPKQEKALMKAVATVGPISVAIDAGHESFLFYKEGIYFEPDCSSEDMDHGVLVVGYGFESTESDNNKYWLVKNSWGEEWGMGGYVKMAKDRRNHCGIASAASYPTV
# Chain of Cathepsin Z (Q9UBR2 whole entry): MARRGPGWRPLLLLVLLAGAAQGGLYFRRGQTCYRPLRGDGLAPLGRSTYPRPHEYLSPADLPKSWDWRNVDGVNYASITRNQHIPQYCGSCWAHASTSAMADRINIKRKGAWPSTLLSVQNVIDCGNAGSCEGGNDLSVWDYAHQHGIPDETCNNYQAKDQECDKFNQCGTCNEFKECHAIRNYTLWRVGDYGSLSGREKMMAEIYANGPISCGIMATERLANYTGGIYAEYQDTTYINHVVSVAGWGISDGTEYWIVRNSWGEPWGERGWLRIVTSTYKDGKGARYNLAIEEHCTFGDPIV
# Chain of Tissue-type plasminogen activator (P00750 whole entry): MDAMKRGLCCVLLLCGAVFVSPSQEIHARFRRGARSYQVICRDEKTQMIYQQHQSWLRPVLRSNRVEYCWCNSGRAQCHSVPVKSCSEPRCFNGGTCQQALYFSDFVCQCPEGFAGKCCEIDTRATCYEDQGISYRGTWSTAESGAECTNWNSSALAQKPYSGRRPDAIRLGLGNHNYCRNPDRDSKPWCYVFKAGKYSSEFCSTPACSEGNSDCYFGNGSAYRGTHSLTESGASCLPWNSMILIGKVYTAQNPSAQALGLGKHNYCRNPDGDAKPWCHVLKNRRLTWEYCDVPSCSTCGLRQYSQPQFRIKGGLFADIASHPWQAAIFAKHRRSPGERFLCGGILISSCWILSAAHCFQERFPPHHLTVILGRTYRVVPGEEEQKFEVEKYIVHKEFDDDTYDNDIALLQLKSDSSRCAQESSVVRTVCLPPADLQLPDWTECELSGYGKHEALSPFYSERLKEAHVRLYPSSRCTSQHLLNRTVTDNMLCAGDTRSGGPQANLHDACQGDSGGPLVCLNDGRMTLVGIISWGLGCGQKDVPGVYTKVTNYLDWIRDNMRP
# Chain of Caspase-5 (P51878 137-327 limits assumed): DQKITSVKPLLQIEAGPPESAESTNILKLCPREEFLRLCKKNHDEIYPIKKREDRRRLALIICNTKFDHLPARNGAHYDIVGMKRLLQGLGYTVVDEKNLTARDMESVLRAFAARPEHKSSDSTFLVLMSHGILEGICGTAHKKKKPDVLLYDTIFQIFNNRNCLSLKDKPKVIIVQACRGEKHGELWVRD
# Chain of Caspase-5 (P51878 347-434 limits assumed): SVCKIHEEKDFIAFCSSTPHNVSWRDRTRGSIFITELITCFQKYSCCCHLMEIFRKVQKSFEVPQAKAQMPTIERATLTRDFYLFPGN
# Chain of Caspase-4 (P49662 81-270 limits assumed): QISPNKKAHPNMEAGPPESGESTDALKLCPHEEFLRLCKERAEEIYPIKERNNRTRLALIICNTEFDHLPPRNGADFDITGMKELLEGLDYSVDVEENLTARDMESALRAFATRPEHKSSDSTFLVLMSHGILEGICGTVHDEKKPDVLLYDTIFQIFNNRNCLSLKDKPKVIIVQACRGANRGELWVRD
# Chain of Caspase-4 (P49662 290-377 limits assumed): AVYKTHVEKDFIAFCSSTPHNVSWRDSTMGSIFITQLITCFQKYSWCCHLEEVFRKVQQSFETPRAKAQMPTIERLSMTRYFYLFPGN
SMILES,IC50 ([14]; read-out: IC50),IC50 [15],IC50 [16],IC50 [17],also measured
N#Cc1nc(Nc2cccc(Cl)c2)nc(NC2CCCC2)n1,79 nM,2 nM,6 nM,> 100000 nM,IC50 [1]: 5130 nM; IC50 [2]: 14100 nM; IC50 [3]: 14500 nM; IC50 [4]: 17.4 nM; IC50 [5]: 309 nM; IC50 [6]: 6460 nM; IC50 [7]: 832 nM; IC50 [8]: 513 nM; IC50 [9]: 6460 nM; IC50 [10]: 851 nM; Activity [11]: Non-toxic; Activity [12]: Non-toxic; Activity [13]: Non-toxic; Activity [18]: inactive; Activity [19]: Toxic; Activity [20]: inactive
CC(C)Nc1nc(C#N)nc(Nc2ccccc2)n1,890 nM,,,,
N#Cc1nc(Nc2cccc([N+](=O)[O-])c2)nc(NC2CCCC2)n1,63 nM,1 nM,8 nM,> 1000 nM,
N#Cc1nc(NCC(F)F)c2ncn(-c3cccc(Cl)c3)c2n1,71 nM,,,,
CCCCNc1nc(C#N)nc(Nc2ccccc2)n1,890 nM,,,,
N#Cc1nc(NCC(F)F)c2ncn(-c3cc(F)cc(F)c3)c2n1,50 nM,,,,
N#Cc1nc(NCCCCO)nc(Nc2ccccc2)n1,890 nM,,,,
N#Cc1nc(NCC2CC2)nc(Nc2ccccc2)n1,890 nM,,,,
CCn1cnc2c(Nc3cccc(Cl)c3)nc(C#N)nc21,18 nM,0.4 nM,10 nM,> 100000 nM,Activity [21]: inactive
N#Cc1nc(Nc2cccc(Br)c2)nc(NC2CCCC2)n1,100 nM,2 nM,6 nM,> 100000 nM,Activity [22]: Toxic; Activity [18]: inactive; Activity [19]: Toxic
N#Cc1nc(Nc2ccccc2)nc(NC2CCCC2)n1,710 nM,,,,
N#Cc1nc(Nc2cc(F)cc(F)c2)nc(NC2CCCC2)n1,63 nM,4 nM,5 nM,4000 nM,Activity [22]: Toxic; IC50 [23]: 8130 nM; IC50 [24]: 13500 nM; IC50 [1]: 3550 nM; IC50 [2]: 9120 nM; IC50 [25]: 10000 nM; IC50 [3]: 16200 nM; IC50 [4]: 20.4 nM; IC50 [5]: 204 nM; IC50 [6]: 5620 nM; IC50 [7]: 182 nM; IC50 [8]: 389 nM; IC50 [9]: 3160 nM; IC50 [10]: 1290 nM; Activity [11]: Non-toxic; Activity [12]: Non-toxic; Activity [13]: Non-toxic; Activity [18]: inactive; Activity [19]: Toxic
CCNc1nc(C#N)nc(Nc2ccccc2)n1,710 nM,,,,
N#Cc1nc(Nc2cccc(F)c2)nc(NC2CCCC2)n1,79 nM,10 nM,20 nM,> 1000 nM,
N#Cc1nc(Nc2ccc(Br)cc2)nc(NC2CCCC2)n1,1120 nM,60 nM,100 nM,> 10000 nM,
Cc1cccc(Nc2nc(C#N)nc(NC3CCCC3)n2)c1,126 nM,30 nM,50 nM,6000 nM,Activity [18]: inactive; Activity [19]: Toxic; Activity [20]: inactive

SMILES,IC50 ([14]; read-out: IC50),IC50 [15],IC50 [16],IC50 [17],also measured
N#Cc1nc(Nc2cccc(Cl)c2)c2ncn(C3CCCC3)c2n1,40 nM,0.3 nM,< 6 nM,> 10000 nM,Activity [21]: inactive
CCNc1nc(C#N)nc2c1ncn2-c1cccc(Cl)c1,63 nM,,,,
N#Cc1nc(Nc2cccc(C(F)(F)F)c2)nc(NC2CCCC2)n1,,40 nM,70 nM,> 10000 nM,IC50 [14]: Not Active; Activity [18]: inactive; Activity [19]: Toxic; Activity [20]: inactive
N#Cc1nc(Nc2cc(F)cc(F)c2)c2ncn(C3CCCC3)c2n1,18 nM,,,,
N#Cc1nc(NCC(F)F)nc(Nc2cc(F)cc(F)c2)n1,25 nM,1 nM,< 6 nM,1000 nM,
N#Cc1nc(Nc2cccc(-c3ccccc3)c2)nc(NC2CCCC2)n1,2240 nM,50 nM,30 nM,> 10000 nM,Activity [18]: inactive; Activity [19]: Toxic; Activity [20]: inactive
N#Cc1nc(Nc2ccc(F)cc2)nc(NC2CCCC2)n1,126 nM,30 nM,40 nM,> 1000 nM,
CC(C)CNc1nc(C#N)nc(Nc2ccccc2)n1,890 nM,,,,
CCCNc1nc(C#N)nc(Nc2ccccc2)n1,790 nM,,,,
N#Cc1nc(NCCO)nc(Nc2ccccc2)n1,1580 nM,,,,
CNc1nc(C#N)nc(Nc2ccccc2)n1,1260 nM,,,,
N#Cc1nc(Nc2ccccc2)nc(NC2CCCCC2)n1,1410 nM,,,,
CCOc1nc(C#N)nc(N2CCCCC2)n1,,90 nM,300 nM,> 1000 nM,
N#Cc1nc(Nc2cc(Cl)cc(Cl)c2)nc(NC2CCCC2)n1,398 nM,10 nM,30 nM,> 10000 nM,Activity [18]: inactive; Activity [19]: Toxic; Activity [20]: inactive
N#Cc1nc(NC2CCCC2)c2ncn(-c3cc(F)cc(F)c3)c2n1,316 nM,,,,
